≈ marks a conversion by molar mass, not a printed value. Calls of active or inactive are those of the source. The rule behind the calls is not given here.
Legend:
[1] = system: MCF7; assay: Cytotoxicity against human MCF7 cells; type: functional, cell-based
Summary of the method: (§1)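 Panel of three human tumour lines: MCF-7 breast carcinoma, NCI-H460 large cell lung carcinoma and SF-268 astrocytoma. The cytotoxicity protocol follows the group's earlier reports.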

[2] = system: Staphylococcus aureus; assay: Antibacterial activity against Staphylococcus aureus by agar plate diffusion assay; type: functional
[3] = system: NCI-H460; assay: Cytotoxicity against human H460 cells; type: functional, cell-based; summary of the method: as §1
[4] = biological target: 3',5'-cyclic-AMP phosphodiesterase 4B (Homo sapiens, UniProt Q07343); assay: Inhibition of human PDE4B2
Chain of 3',5'-cyclic-AMP phosphodiesterase 4B (Q07343 whole entry): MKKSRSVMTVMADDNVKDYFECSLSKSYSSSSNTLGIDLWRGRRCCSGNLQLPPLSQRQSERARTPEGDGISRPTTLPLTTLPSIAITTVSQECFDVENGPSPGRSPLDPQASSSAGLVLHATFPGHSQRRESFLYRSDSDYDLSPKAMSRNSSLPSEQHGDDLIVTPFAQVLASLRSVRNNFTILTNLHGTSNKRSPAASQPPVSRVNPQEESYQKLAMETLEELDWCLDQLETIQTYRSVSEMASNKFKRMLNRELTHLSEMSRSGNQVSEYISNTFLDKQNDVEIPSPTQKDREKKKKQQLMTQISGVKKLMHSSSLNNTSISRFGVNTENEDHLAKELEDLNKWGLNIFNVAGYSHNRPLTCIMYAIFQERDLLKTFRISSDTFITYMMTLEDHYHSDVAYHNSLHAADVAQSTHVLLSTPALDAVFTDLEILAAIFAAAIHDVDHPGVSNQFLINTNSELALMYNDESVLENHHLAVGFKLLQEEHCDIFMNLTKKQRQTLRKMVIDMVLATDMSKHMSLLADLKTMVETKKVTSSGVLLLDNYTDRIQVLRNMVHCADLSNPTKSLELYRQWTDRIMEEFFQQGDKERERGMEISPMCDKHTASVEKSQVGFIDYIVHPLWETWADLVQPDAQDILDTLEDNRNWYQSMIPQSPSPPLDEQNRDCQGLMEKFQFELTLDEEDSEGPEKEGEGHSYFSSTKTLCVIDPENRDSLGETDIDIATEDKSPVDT

[5] = system: SF-268; assay: Cytotoxicity against human SF268 cells; type: functional, cell-based; summary of the method: as §1
[6] = system: Candida albicans; assay: Antifungal activity against Candida albicans by agar plate diffusion assay; type: functional, organism-based
[7] = Inhibition of cGMP-PDE (unknown origin); set-up: species or system Homo sapiens
[8] = Inhibition of cAMP-PDE (unknown origin); set-up: species or system Homo sapiens

Q: What does the source list for `COc1c(O)c(-c2ccccc2)cc(O)c1-c1ccccc1`?
A: Activity [1]: Active; MIC [2]: 25 µg/mL (≈ 85.5 µM); Activity [3]: Active; IC50 [4]: 31 µM; Activity [5]: Active; Activity [6]: inactive

Q: Which Activity [1] does the source give for `COC1=C(c2ccccc2)C(=O)C(OC)=C(c2ccccc2)C1=O` [BETULINAN A] here?
A: inactive

Q: And the Activity [3]?
A: inactive

Q: What about the IC50 [4] of the same compound?
A: 44 µM

Q: What about the Activity [5] of the same compound?
A: inactive

Q: Which Activity [1] does the source give for `COC1=C(c2ccccc2)C(=O)C=C(c2ccccc2)C1=O` [BETULINAN C] here?
A: Active

Q: What about the MIC [2] of the same compound?
A: 25 µg/mL (≈ 86.1 µM)

Q: What about the Activity [3] of the same compound?
A: Active

Q: And the IC50 [4]?
A: 17 µM

Q: What about the Activity [5] of the same compound?
A: Active

Q: What about the Activity [6] of the same compound?
A: inactive

Q: What does the source list for `COc1cc(-c2ccccc2)c(O)c(O)c1-c1ccccc1` [TERFEROL]?
A: IC50 [7]: 0.96 µM; IC50 [8]: 0.82 µM

From ChEMBL document CHEMBL2331090, “Benzoquinones and terphenyl compounds as phosphodiesterase-4B inhibitors from a fungus of the order Chaetothyriales (MSX 47445)” (J Nat Prod, 2013)
